Laboratory results taken from ChEMBL document CHEMBL1773055, “A chemotype that inhibits three unrelated pathogenic targets: the botulinum neurotoxin serotype A light chain, P. falciparum malaria, and the Ebola filovirus” (J Med Chem, 2011).

Columns and labels:
Plasmodium falciparum [1] = assay: Resistance index, ratio of IC50 for Plasmodium falciparum C235 to IC50 for Plasmodium falciparum D6; assay type: functional
Plasmodium falciparum [2] = assay: Antimalarial activity against Plasmodium falciparum W2; assay type: functional, organism-based
Plasmodium falciparum [3] = assay: Antimalarial activity against Plasmodium falciparum C235; assay type: functional, organism-based
[4] = molecular target: Botulinum neurotoxin type A (Clostridium botulinum) (UniProt P0DPI0); assay: (§1) Inhibition of clostridium botulinum Botulinum neurotoxin type A light chain at 20 uM
Sequence of Botulinum neurotoxin type A (Clostridium botulinum) (P0DPI0 2-448 limits assumed): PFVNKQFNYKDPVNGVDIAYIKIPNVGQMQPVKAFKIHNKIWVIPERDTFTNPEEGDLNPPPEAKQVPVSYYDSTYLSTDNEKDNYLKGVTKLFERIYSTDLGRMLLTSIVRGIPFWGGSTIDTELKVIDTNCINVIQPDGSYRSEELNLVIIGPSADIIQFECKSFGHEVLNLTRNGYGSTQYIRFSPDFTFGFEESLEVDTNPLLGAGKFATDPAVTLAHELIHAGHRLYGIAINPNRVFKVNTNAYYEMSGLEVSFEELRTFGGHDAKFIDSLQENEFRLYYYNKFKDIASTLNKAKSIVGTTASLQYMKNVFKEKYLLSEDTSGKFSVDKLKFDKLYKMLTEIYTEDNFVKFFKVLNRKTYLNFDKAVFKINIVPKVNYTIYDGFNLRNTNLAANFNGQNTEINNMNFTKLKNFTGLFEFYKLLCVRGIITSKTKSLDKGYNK
Method in brief: (§2)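 Recombinant BoNT/A LC and peptide substrate were incubated in 40 mM HEPES–0.05% Tween pH 7.3 with 0.5 mg/ml BSA and 50 μM excess ZnCl2 at 37°C, with compound at 20 μM. Reactions were quenched with TFA, and substrate hydrolysis was quantified by reverse-phase HPLC peak areas. Percent inhibition was measured in duplicate.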

Plasmodium falciparum [5] = assay: Antimalarial activity against Plasmodium falciparum D6; assay type: functional, organism-based
Plasmodium falciparum [6] = assay: Resistance index, ratio of IC50 for Plasmodium falciparum W2 to IC50 for Plasmodium falciparum D6; assay type: functional
Method in brief: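 P. falciparum clones D6 (CQ/MFQ-susceptible, Sierra I/UNC), W2 (CQ-resistant, MFQ-susceptible, Indochina I) and TM91C235 (CQ- and MFQ-resistant, South-East Asian) were tested in a modified Desjardins in vitro susceptibility screen, giving IC50 and IC90. Resistance index is IC50 of the resistant strain divided by IC50 against D6 (W2/D6, C235/D6).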

[7] = Selectivity index, ratio of IC50 for […] cells to IC50 for Plasmodium falciparum D6; assay type: toxicity, cell-based; conditions: read-out: Ratio IC50
[8] = Selectivity index, ratio of IC90 for […] cells to IC90 for Plasmodium falciparum C235; assay type: toxicity, cell-based
Ebolavirus [9] = assay: Antiviral activity against Zaire ebolavirus expressing enhanced GFP in Vero 76 cells after 48 hrs by standard Plaque assay; assay type: functional, cell-based; conditions: Orthoebolavirus
[10] = Cytotoxicity against human NCI60 cells; assay type: functional
Ebolavirus [11] = assay: Antiviral activity against Zaire ebolavirus expressing enhanced GFP in Vero 76 cells at 20 uM after 48 hrs by standard Plaque assay; assay type: functional; conditions: Orthoebolavirus
[12] = Inhibition of beta-hematin formation assessed as drug-hematin ratio for 50% inhibition by BHIA assay; assay type: functional
RAW264.7 = assay: Cytotoxicity against rat RAW264.7 cells by MTT assay; assay type: cell-based; conditions: for IC50: Mus musculus, RAW264.7; for IC90: […]
Method in brief: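 RAW 264.7 cells were seeded at 2.5×10^4 per well about 12 h before dosing. They were exposed to 0.29–48 μg/ml compound for 48 h at 37°C, 5% CO2. Viability was read by MTT reduction, with a DMSO control. Runs were in duplicate, and IC50 came from sigmoidal variable-slope dose-response fits.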

Liver = assay: Half life in mouse liver microsomes; assay type: ADME, Microsome
Method in brief: (§3)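 Compound at 10 μM was incubated with mouse or human liver microsomes (1 mg/mL protein) in 0.1 M sodium phosphate pH 7.4 with an NADPH-regenerating system at 37°C, started by G6PD. Samples were quenched with cold acetonitrile at 0, 10, 30 and 60 min and analysed by LC-MS/MS. Half-life = 0.693/k.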

[13] = Selectivity index, ratio of IC50 for […] cells to IC50 for Plasmodium falciparum C235; assay type: toxicity, cell-based; conditions: read-out: Ratio IC50
[14] = Inhibition of beta-hematin formation; assay type: functional
[15] = Selectivity index, ratio of IC90 for […] cells to IC90 for Plasmodium falciparum D6; assay type: toxicity, cell-based
[16] = Selectivity index, ratio of IC50 for […] cells to IC50 for Plasmodium falciparum W2; assay type: toxicity, cell-based; conditions: read-out: Ratio IC50
Vero = assay: Cytotoxicity against african green monkey Vero 76 cells at 20 uM; assay type: cell-based; conditions: chlorocebus sabaeus
[17] = Selectivity index, ratio of IC90 for […] cells to IC90 for Plasmodium falciparum W2; assay type: toxicity, cell-based
Liver microsomes = assay: Half life in human liver microsomes; assay type: ADME, Microsome; method in brief: as §3
[18] = molecular target: Botulinum neurotoxin type A (Clostridium botulinum, UniProt P0DPI0); assay: as §1; method in brief: as §2
Sequence of Botulinum neurotoxin type A (P0DPI0 2-448 limits assumed): as above

| SMILES | Ratio IC50 (Plasmodium falciparum [1]) | IC50 (Plasmodium falciparum [2]) [µM] | IC90 (Plasmodium falciparum [2]) [µM] | IC50 (Plasmodium falciparum [3]) [µM] | IC90 (Plasmodium falciparum [3]) [µM] | inhibition [4] [%] | IC50 (Plasmodium falciparum [5]) [µM] | IC90 (Plasmodium falciparum [5]) [µM] | Ratio IC50 (Plasmodium falciparum [6]) | also measured |
| --- | --- | --- | --- | --- | --- | --- | --- | --- | --- | --- |
| Cc1cc(NCCCN(C)C)c2ccc3c(ccc4c(NCCCN(C)C)cc(C)nc43)c2n1.Cl | 0.53 | 0.353 | 0.709 | 0.0548 | 0.699 | 68.9 | 0.103 | 0.21 | 3.41 | – |
| Cc1cc(NCCCCN)c2ccc3c(ccc4c(NCCCCN)cc(C)nc43)c2n1 | – | – | – | – | – | 72.2 | – | – | – | – |
| Cc1cc(NCCCN2CCOCC2)c2ccc3c(ccc4c(NCCCN5CCOCC5)cc(C)nc43)c2n1.Cl | 1.54 | 0.002 | 0.00638 | 0.00805 | 0.0174 | 55.6 | 0.00523 | 0.00847 | 0.38 | selectivity ratio [7]: 1430; selectivity ratio [8]: 635; IC50 (Ebolavirus [9]): 2.5 µM; inhibition (INH) [10]: 92%; inhibition at 20 µM (Ebolavirus [11]): 96%; IC50 [12]: 0.52 equiv; IC50 (RAW264.7): 7.48 µM; IC90 (RAW264.7): 11 µM; t1/2 (Liver): > 1 h; selectivity ratio [13]: 929; inhibition [14]: Dose-dependent effect; selectivity ratio [15]: 1300; selectivity ratio [16]: 3740; Activity (Vero): < 20%; selectivity ratio [17]: 1730; t1/2 (Liver microsomes): 0.667 h |
| Cc1cc(NCCCN)c2ccc3c(ccc4c(NCCCN)cc(C)nc43)c2n1.Cl | 2.87 | 1.7 | 3.26 | 2.03 | 3.05 | 70 | 0.708 | 1.01 | 2.4 | – |
| Cc1cc(NCCN)c2ccc3c(ccc4c(NCCN)cc(C)nc43)c2n1.Cl | 3.78 | 0.871 | 1.79 | 1.02 | 1.76 | 62.7 | 0.27 | 0.355 | 3.22 | Ki [18]: 8.7 µM |
| C[C@@H]1CC[C@H]2[C@@H](C)C(=O)O[C@@H]3O[C@@]4(C)CC[C@@H]1[C@]32OO4 [ARTEMISININ] | – | 0.0067 | 0.0115 | 0.013 | 0.0174 | – | 0.009 | 0.0128 | – | – |
| Cc1cc(NCCN2CCCC2)c2ccc3c(ccc4c(NCCN5CCCC5)cc(C)nc43)c2n1.Cl | 1.54 | 0.00811 | 0.028 | 0.0259 | 0.0403 | 60.3 | 0.0168 | 0.0323 | 0.48 | IC50 [12]: 0.401 equiv; inhibition [14]: Dose-dependent effect |
| Cc1cc(NCCN2CCCCC2)c2ccc3c(ccc4c(NCCN5CCCCC5)cc(C)nc43)c2n1.Cl | 1.2 | 0.0055 | 0.0154 | 0.0106 | 0.0149 | 63.4 | 0.00879 | 0.0132 | 0.62 | – |
| Cc1cc(NCCCN2CCCC2)c2ccc3c(ccc4c(NCCCN5CCCC5)cc(C)nc43)c2n1.Cl | 2.31 | 0.00775 | 0.0254 | 0.0343 | 0.0952 | 73.5 | 0.0148 | 0.0394 | 0.52 | – |
| CCN(CC)CCCNc1cc(C)nc2c1ccc1c2ccc2c(NCCCN(CC)CC)cc(C)nc21.Cl | 2.22 | 0.00865 | 0.0467 | 0.0665 | 0.286 | 64.7 | 0.03 | 0.0495 | 0.29 | – |
| CCN(CC)CCCC(C)Nc1ccnc2cc(Cl)ccc12 (centres undefined) [CHLOROQUINE] | – | – | 0.698 | – | 0.373 | – | – | 0.0161 | – | – |
| Cc1cc(NCCN2CCOCC2)c2ccc3c(ccc4c(NCCN5CCOCC5)cc(C)nc43)c2n1.Cl | 1.66 | 0.00612 | 0.0115 | 0.00984 | 0.0165 | 39 | 0.00593 | 0.0126 | 1.03 | selectivity ratio [7]: 1720; selectivity ratio [8]: 1820; inhibition (INH) [10]: 91%; inhibition at 20 µM (Ebolavirus [11]): 53%; IC50 [12]: 0.473 equiv; IC50 (RAW264.7): 10.2 µM; IC90 (RAW264.7): 29.9 µM; t1/2 (Liver): > 1 h; selectivity ratio [13]: 1030; inhibition [14]: Dose-dependent effect; selectivity ratio [15]: 2370; selectivity ratio [16]: 1660; selectivity ratio [17]: 2600; t1/2 (Liver microsomes): > 1 h |
| Cc1cc(NCCCN2CCCCC2)c2ccc3c(ccc4c(NCCCN5CCCCC5)cc(C)nc43)c2n1.Cl | 2.68 | 0.00698 | 0.0225 | 0.0248 | 0.0412 | 66.1 | 0.00926 | 0.0174 | 0.75 | IC50 (Ebolavirus [9]): 5 µM; inhibition at 20 µM (Ebolavirus [11]): 100%; Activity (Vero): < 20% |
| Cc1cc(NCCN(C)C)c2ccc3c(ccc4c(NCCN(C)C)cc(C)nc43)c2n1.Cl | 0.98 | 0.00919 | 0.0312 | 0.0153 | 0.026 | 57 | – | 0.0208 | 0.59 | – |
